Activity calls are given as the source filed them. The rule behind the calls is not given here.

The subject of assay [1] is MDA-MB-231. The experiment in a line: Cytotoxicity against human MDA-MB-231 cells assessed as viable cells at 5 uM after 72 hrs by MTT assay in absence of serum relative to control. Type of assay: functional. The following applies: MDA-MB-231, 72 h, read-out: Activity. In a few lines:
(§1)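 MDA-MB-231 cells were seeded at 5000 per well in serum-containing medium and dosed the next day, with or without serum, at the stated concentrations (1 and 5 µM in the serum-free figure). After 72 h, MTT was added, formazan was dissolved in DMSO and absorbance read at 595 nm. Six wells per condition; viability expressed as % of DMSO control.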

Assay [2] deals with MDA-MB-231. The experiment in a line: Cytotoxicity against human MDA-MB-231 cells assessed as viable cells at 1 uM after 72 hrs by MTT assay in absence of serum relative to control. Type of assay: functional. The following applies: MDA-MB-231, 72 h, read-out: Activity. In outline:
as §1
In general terms: Formazan colour is commonly taken as a measure of viable cells.

Assay [3] relates to MDA-MB-231. As to the kind of experiment: Cytotoxicity against human MDA-MB-231 cells assessed as cell viability after 72 hrs by MTT assay in absence of serum. Type of assay: functional, cell-based. The following applies: MDA-MB-231, 72 h. In a few lines: as §1
Assay [4] deals with MDA-MB-231. As to the kind of experiment: Cell cycle arrest in human MDA-MB-231 cells assessed as accumulation at G2/M phase at 5 uM after 72 hrs by propidium iodide staining-based flow cytometric analysis in absence of serum (reference value: 6.53%). Type of assay: functional.
Assay [5] relates to MDA-MB-231. As to the kind of experiment: Cell cycle arrest in human MDA-MB-231 cells assessed as accumulation at S phase at 5 uM after 72 hrs by propidium iodide staining-based flow cytometric analysis in absence of serum (reference value: 6.19%). Type of assay: functional. In general terms: In flow cytometry, cells or beads pass a laser one at a time.
The test system of assay [6] is MDA-MB-231. As to the kind of experiment: Cell cycle arrest in human MDA-MB-231 cells assessed as accumulation at G0/G1 phase at 5 uM after 72 hrs by propidium iodide staining-based flow cytometric analysis in absence of serum (reference value: 84.87%). Type of assay: functional.
The test system of assay [7] is MDA-MB-231. As to the kind of experiment: Cell cycle arrest in human MDA-MB-231 cells assessed as accumulation at subG1 phase at 5 uM after 72 hrs by propidium iodide staining-based flow cytometric analysis in absence of serum (reference value: 2.15%). Type of assay: functional.
For assay [8], the system named is MDA-MB-231. As to the kind of experiment: Cell cycle arrest in human MDA-MB-231 cells assessed as accumulation at G2/M phase at 5 uM after 72 hrs by propidium iodide staining-based flow cytometric analysis in presence of serum (reference value: 15.82%). Type of assay: functional.
Assay [9] concerns MDA-MB-231. The experiment in a line: Cell cycle arrest in human MDA-MB-231 cells assessed as accumulation at S phase at 5 uM after 72 hrs by propidium iodide staining-based flow cytometric analysis in presence of serum (reference value: 14.49%). Type of assay: functional.
For assay [10], the system named is MDA-MB-231. As to the kind of experiment: Cell cycle arrest in human MDA-MB-231 cells assessed as accumulation at G0/G1 phase at 5 uM after 72 hrs by propidium iodide staining-based flow cytometric analysis in presence of serum (reference value: 67.16%). Type of assay: functional.
Assay [11] deals with MDA-MB-231. As to the kind of experiment: Cell cycle arrest in human MDA-MB-231 cells assessed as accumulation at subG1 phase at 5 uM after 72 hrs by propidium iodide staining-based flow cytometric analysis in presence of serum (reference value: 1.99%). Type of assay: functional.
In assay [12] the test system is MDA-MB-231. The experiment in a line: Cytotoxicity against human MDA-MB-231 cells assessed as decrease in cell viability at 1 to 5 uM after 72 hrs by MTT assay in presence of serum. Type of assay: functional, cell-based. In outline:
as §1

For `CC1(C)CC(NCCCO)=Nc2ccc(Cl)cc21`, the viability at 5 µM with MDA-MB-231 [1] is 84.2%. In addition, the viability at 1 µM in the assay on MDA-MB-231 [2] is 84.5%.

As for `CC1(C)CC(NCc2ccccc2)=Nc2ccc(Cl)cc21`, in the assay with MDA-MB-231 [1], the viability at 5 µM came to 68.1%. Also, the viability at 1 µM with MDA-MB-231 [2] came to 88.8%.

For orientation: IC50 means the point on the concentration scale where inhibition reaches its midpoint. Take `CN(C)CCCNC1=Nc2cc(Cl)ccc2C(C)(C)C1`: the IC50 in the assay on MDA-MB-231 [3] stood at 4 µM. Besides, the viability at 5 µM in the assay with MDA-MB-231 [1] amounted to 46.3%. Moreover, the viability at 1 µM in the assay on MDA-MB-231 [2] amounted to 68.4%.

As for `CC1(C)CC(N)=Nc2ccc(Cl)cc21`, in the assay on MDA-MB-231 [1], the viability at 5 µM turned out to be 81%. Besides, the viability at 1 µM in the assay with MDA-MB-231 [2] was determined as 80.5%.

Turning to `CC1(C)CC(=O)Nc2ccc(Cl)cc21`, the viability at 5 µM in the assay with MDA-MB-231 [1] was 81.7%. For the same compound, in the assay on MDA-MB-231 [2], the viability at 1 µM was found to be 82.3%.

Consider `CC1(C)CC(=S)Nc2ccc(Cl)cc21`, for which the viability at 5 µM with MDA-MB-231 [1] came to 94.3%. Moreover, the viability at 1 µM in the assay with MDA-MB-231 [2] came to 85.7%.

Take `CN(C)CCNC1=Nc2ccc(Cl)cc2C(C)(C)C1`: the IC50 in the assay with MDA-MB-231 [3] was found to be 7 µM. The viability at 5 µM with MDA-MB-231 [1] worked out at 50.8%. Besides, the viability at 1 µM with MDA-MB-231 [2] worked out at 66.9%.

Turning to `CN(C)CCCNC1=Nc2cccc(Cl)c2C(C)(C)C1`, the IC50 in the assay with MDA-MB-231 [3] was found to be 4.8 µM. In addition, the viability at 5 µM in the assay on MDA-MB-231 [1] was 43.9%. In addition, in the assay with MDA-MB-231 [2], the viability at 1 µM amounted to 60.5%.

As to `CN(C)CCCNC1=Nc2ccc(Cl)cc2C(C)(C)C1`, the Activity in the assay with MDA-MB-231 [4] is 4.73%; with MDA-MB-231 [5], 5.61%; in the assay with MDA-MB-231 [6], 81.6%; in the assay on MDA-MB-231 [7], 7.63%; in the assay on MDA-MB-231 [8] it was 19.22%; with MDA-MB-231 [9], 14.76%. Besides, the Activity with MDA-MB-231 [10] came to 64.06%; in the assay with MDA-MB-231 [11], 1.53%. Further, the outcome with MDA-MB-231 [12] was Active. Besides, the IC50 with MDA-MB-231 [3] amounted to 2.1 µM. For the same compound, the viability at 5 µM with MDA-MB-231 [1] worked out at 38%. Further, the viability at 1 µM with MDA-MB-231 [2] came to 54.1%.

Regarding `CC1(C)CC(NCCCN2CCOCC2)=Nc2ccc(Cl)cc21`, in the assay on MDA-MB-231 [1], the viability at 5 µM came out at 70.3%. Also, the viability at 1 µM in the assay with MDA-MB-231 [2] is 91.4%.

On to `CC1(C)CC(NCCCCO)=Nc2ccc(Cl)cc21`, for which the viability at 5 µM in the assay on MDA-MB-231 [1] is 84.8%. The viability at 1 µM in the assay with MDA-MB-231 [2] was 87.6%.

Consider `NC1=Nc2ccccc2C(c2ccccc2)C1` (stereo not given), for which the viability at 5 µM in the assay with MDA-MB-231 [1] was found to be 86.3%. The viability at 1 µM with MDA-MB-231 [2] was 86.6%.

As to `CCNC1=Nc2ccc(Cl)cc2C(C)(C)C1`, the viability at 5 µM in the assay with MDA-MB-231 [1] came out at 85.1%. Besides, the viability at 1 µM with MDA-MB-231 [2] worked out at 89.7%.

Regarding `CCN(CC)CCCNC1=Nc2ccc(Cl)cc2C(C)(C)C1`, the Activity with MDA-MB-231 [4] is given as 4.27%; with MDA-MB-231 [5], 4.48%; in the assay with MDA-MB-231 [6], 86.24%; in the assay on MDA-MB-231 [7], 4.77%; in the assay on MDA-MB-231 [8], 20.48%; in the assay with MDA-MB-231 [9], 15.44%. Further, the results for the Activity with MDA-MB-231 [10] and in the assay on MDA-MB-231 [11] were 61.75% and 1.64%, respectively. In the assay with MDA-MB-231 [12], the outcome was Active. The IC50 in the assay with MDA-MB-231 [3] worked out at 2 µM. Further, the viability at 5 µM in the assay with MDA-MB-231 [1] was determined as 36.1%. In addition, the viability at 1 µM with MDA-MB-231 [2] came to 53.3%.

Regarding `CNC1=Nc2ccc(Cl)cc2C(C)(C)C1`, the viability at 5 µM in the assay on MDA-MB-231 [1] amounted to 92.3%. The viability at 1 µM with MDA-MB-231 [2] turned out to be 91.9%.

Regarding `CCCNC1=Nc2ccc(Cl)cc2C(C)(C)C1`, the viability at 5 µM in the assay with MDA-MB-231 [1] turned out to be 82.4%. In addition, in the assay on MDA-MB-231 [2], the viability at 1 µM is 90.7%.
